High-throughput results from PubChem BioAssay.
Most compounds without a hit are left out; they make up all but 2.2% or so of the library.
HTRA1 inhibitor: inhibitors of human serine peptidase HTRA1. Q92743. inhibition, % at 5.96 µM. recombinant HTRA1, FP-rhodamine activity-based probe, fluorescence polarization. 340,000 compounds, 0.5% hits. AID 504803; in the data active = inhibition above about 36%;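 note: 0% = enzyme with DMSO and 100% = wells lacking enzyme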
ABHD4 inh: inhibits mouse alpha/beta hydrolase domain 4 | purified mABHD4, FP-Rh probe fluorescence polarization | 370,000 compounds, 0.54% hits | inhibition, % at 8.92 µM | AID 720543;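 active = inhibition exceeding the mean over every tested compound plus 3 SD, cut at about 30% in these data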;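 note: 0% = plate median of compound wells and 100% = S159A mutant with DMSO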
Target sequence (Q8VD66 whole entry, looked up, the tested form may be a part): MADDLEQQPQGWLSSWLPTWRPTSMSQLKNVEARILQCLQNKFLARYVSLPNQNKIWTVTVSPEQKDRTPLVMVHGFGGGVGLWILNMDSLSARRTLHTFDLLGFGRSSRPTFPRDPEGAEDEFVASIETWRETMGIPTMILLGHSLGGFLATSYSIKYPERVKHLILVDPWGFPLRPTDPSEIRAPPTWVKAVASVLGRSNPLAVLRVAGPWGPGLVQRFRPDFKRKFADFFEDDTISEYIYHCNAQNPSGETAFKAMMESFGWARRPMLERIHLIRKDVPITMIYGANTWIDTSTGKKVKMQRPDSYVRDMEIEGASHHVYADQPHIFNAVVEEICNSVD
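Test system: mouse ABHD4 enzyme, wild type. Reagent: FP-Rh fluorescent activity-based probe, added after compound pre-incubation. Timing: pre-incubation 45 min, probe exposure 60 min, at 25 °C. Technique: FP readout, ex 525 nm / em 598 nm. Benchmarks: high control S159A mutant with DMSO, low control median of compound wells.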
TCR CD3 inh: human TCR-CD3 binding inhibition; TAMRA-labeled TCR probe fluorescence, biochemical; inhibition, % at 9.4 µM; 360,000 compounds, 0.37% hits; AID 651800; in the data active = inhibition above about 19%;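 note: recombinant mutant TCR 2C K166C tagged with TAMRA read by polarization; 0% = receptor in buffer alone and 100% = receptor with positive control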
LEDGF integ inh: blocks HIV-1 LEDGF/p75-dependent DNA integration | TR-FRET IN-LEDGF/p75 DNA integration, Eu/Cy5 | inhibition, % at 3.7 µM | 370,000 compounds, 0.64% hits;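 active = inhibition above the screen-wide mean plus 3 SD, cut at about 13% in these data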;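 note: signal is the Cy5 over europium emission ratio at 671 and 618 nm; 0% = plate median of compound wells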
TDP2 inh: TDP2 (human) inhibition, absorbance primary screen; O95551; recombinant TDP2, T5PNP hydrolysis, p-nitrophenol absorbance 415 nm; inhibition, % at 12.8 µM; 370,000 compounds, 0.34% hits; AID 720702;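 active = inhibition above the mean of all tested compounds plus 3 SD, set per campaign, cut at about 25% in these data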;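 note: 0% = DMSO with enzyme and 100% = buffer with substrate but no TDP2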
Target sequence (O95551 whole entry, looked up): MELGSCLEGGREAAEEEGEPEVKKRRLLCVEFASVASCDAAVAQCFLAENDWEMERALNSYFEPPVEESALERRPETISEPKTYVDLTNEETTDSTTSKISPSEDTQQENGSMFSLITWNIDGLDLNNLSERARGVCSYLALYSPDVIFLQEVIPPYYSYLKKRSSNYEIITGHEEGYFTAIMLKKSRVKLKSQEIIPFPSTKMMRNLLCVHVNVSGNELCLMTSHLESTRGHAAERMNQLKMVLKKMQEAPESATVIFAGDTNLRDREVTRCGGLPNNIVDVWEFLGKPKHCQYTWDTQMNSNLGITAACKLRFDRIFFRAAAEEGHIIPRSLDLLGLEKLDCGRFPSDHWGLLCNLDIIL
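test system = human TDP2 enzyme | input = TDP2 enzyme at 120 nM final | medium = 50 mM Tris-HCl pH 7.5 with Mg2+, KCl, DTT, BSA | also added = T5PNP substrate, 5 mM | times = 2 h at 37 °C | technique = epi absorbance | benchmarks = high control without enzyme, low control DMSO plus TDP2 | replication = each compound tested once, singlicate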
SIAE primary: inhibitors of human sialic acid acetylesterase SIAE. Q9HAT2. SIAE FP-Rh probe binding, fluorescence polarization. inhibition, % at 9.66 µM. 370,000 compounds, 0.69% hits. AID 1053197;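 active = inhibition above a cutoff: mean of compounds within the control limits plus 3 SD of those, cut at about 17% in these data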;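 note: 0% = plate median of compound wells and 100% = probe without SIAE protein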
SIAE inh conf: confirmation of human SIAE inhibitors | shares compounds with SIAE primary | SIAE FP-Rh activity-based probe, fluorescence polarization | inhibition, % at 9.66 µM | 2,300 compounds, 13% hits;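 active = mean inhibition of the replicates above the hit cutoff set in the primary screen, cut at about 17% in these data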;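 note: 0% = SIAE with DMSO and probe and 100% = probe without SIAE; inhibitors lower polarization as more probe stays unbound to SIAE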
* hit, by the source's call; / = not tested or not shown.

SMILES	HTRA1 inhibitor	ABHD4 inh	TCR CD3 inh	LEDGF integ inh	TDP2 inh	SIAE primary	SIAE inh conf
CC1C(=O)N2CCCc3cc(NC(=O)COc4ccccc4)cc1c32 (configuration not stated)	-0.3	-0.9	3.7	-0.1	7.2	0.9	/
CC(=O)Nc1ccc(CNc2nc(NC(C)C)nc3cc(-c4ccccc4)sc23)cc1	/	23.2	2.6	0.2	-2.8	54.9*	53.3*
Oc1ccc(NC(=S)N=Nc2c(O)[nH]c3ccccc23)cc1	14.2	18.9	2.8	-1.2	-5.0	18.9*	-6.0
NNC(=O)c1ccc2nc(-c3ccc(Br)cc3)cn2c1	-4.9	-1.3	-0.8	5.1	-13.1	3.7	/
COC(=O)c1cc(-c2ccc(Oc3ccccc3)cc2)c(=O)n2c1CCC2	/	-5.8	/	3.3	1.0	4.7	/
CCc1ccccc1NNC(=O)c1snnc1C	/	1.7	1.7	-0.8	2.9	17.1*	3.6
C[C@@H]1CN([C@@H](C)CO)C(=O)c2cccc(NC(=O)Nc3cccc4ccccc34)c2O[C@H]1CN(C)S(=O)(=O)c1ccc(Cl)cc1	/	-15.9	/	6.4	1.3	1.9	/
Cc1nc(N)sc1-c1csc(Nc2cccc(O)c2)n1	16.0	21.5	4.5	7.4	-8.9	17.4*	-2.6
CC(C)/C=N/Nc1nc(-c2ccc(Br)cc2)cs1	-3.8	12.8	8.3	-2.4	8.8	17.9*	1.6
N/C(=N\OC(=O)c1ccc(Br)o1)c1cccnc1	0.3	4.4	3.6	4.0	-2.2	-0.7	/
O=C1NC[C@@H](CCCCN2CCN(Cc3ccccc3)C(=O)C2=O)N(CCC2CCCCC2)C1=O	/	-4.3	-14.8	4.8	0.3	18.3*	5.1
O=C(Cn1sc2ccccc2c1=O)N1CCN(C(=O)c2ccco2)CC1	0.8	-2.4	-2.7	-0.6	-13.7	0.8	/
COc1ccc(-c2c(-c3cc(OC)cc(OC)c3)n(C)c3ccc(Br)cc23)cc1	-0.5	5.4	-2.3	1.5	10.5	4.7	/
Cc1ccc(NC(=O)[C@@]2(CC(=O)O)CC(/C=C/c3ccccc3)=NO2)c(C)c1	3.7	-1.5	0.6	-2.0	7.2	-1.2	/
COc1ccccc1-n1c([S-])c(C(=O)Nc2ccccc2C(F)(F)F)[n+]2ccc(C(=O)NCCO)cc12	-10.6	-5.7	-3.9	-2.3	-0.9	-5.9	/
Cc1ccc(CN2CCCCC(NC(=O)c3cccc(C(F)(F)F)c3)C2=O)cc1 (configuration not stated)	/	-2.9	/	-2.2	7.8	-4.8	/
Cc1nc(SCC(=O)N(CC(C)C)C2CCS(=O)(=O)C2)c2ccccc2n1 (configuration not stated)	2.7	3.0	0.1	1.2	12.0	17.4*	-1.4
CCOC(=O)CC1=C(C#N)C(c2cccnc2)C(C(=O)OCC)=C(N)O1 (configuration not stated)	-2.5	2.5	6.3	-1.1	5.2	-3.3	/
O=C1NC(=Nc2ccc3ccccc3c2)S/C1=C/c1ccco1	-6.0	6.0	-3.9	9.7	-0.6	32.3*	-3.1
COCCNc1nc(NCCOc2ccccc2Cl)c2sc(-c3ccccc3)cc2n1	/	13.0	0.5	3.2	-4.9	20.0*	25.9*
CCCC1=NN2C(=N)/C(=C\c3ccc(SCc4ccco4)o3)C(=O)N=C2S1	-67.9	/	/	/	/	/	/
Cc1ccc(-n2c([S-])c(C(=O)Nc3ccc(OC(F)F)cc3)[n+]3ccc(C(=O)NCCO)cc23)cc1C	-16.4	-5.0	-3.5	-3.1	-1.2	17.5*	-7.1
COc1ccc(NC(=O)Nc2ccc3c(c2)C(=O)N([C@H](C)CO)C[C@H](C)[C@@H](CN(C)S(=O)(=O)c2ccc(OC)cc2)O3)cc1	-8.5	-2.1	0.7	-4.4	-7.8	22.2*	-3.8
COc1ccc(C2=Nc3cccc4cccc(c34)N2)cc1	4.7	5.4	4.6	-0.1	17.8	25.9*	2.0
COCc1cc(N2CCNC[C@H]2C)ccc1N1CCN(Cc2ccccc2)[C@H](C)C1	/	8.0	6.6	-4.4	-4.2	3.7	/
SMILES	HTRA1 inhibitor	ABHD4 inh	TCR CD3 inh	LEDGF integ inh	TDP2 inh	SIAE primary	SIAE inh conf
O=C(NCC1CCCO1)c1ccccc1 (configuration not stated)	-11.2	-6.0	3.5	1.3	2.8	17.4*	4.0
Cc1ccccc1C(=O)Nc1nnc(-c2cccnc2)o1	0.2	-1.6	-4.3	-0.3	7.5	17.9*	-4.8
O=C(CNC(=O)c1ccco1)N/N=C/c1c[nH]c2ccccc12	-3.9	-2.4	7.0	-1.1	8.8	7.5	/
COC(=O)C1CCN(C2=C(NS(=O)(=O)c3ccc(Cl)cc3)C(=O)c3ccccc3C2=O)CC1	34.4	17.1	2.6	5.0	5.0	9.4	/
O=C(O)Cn1c(CCS(=O)(=O)c2ccc(Br)cc2)nc2ccccc21	-1.7	3.4	-3.8	-7.8	-1.3	28.9*	3.5
COc1ccccc1NCCC(=O)OCC(=O)NCc1ccco1	5.3	-4.7	5.1	1.7	-1.2	26.9*	4.3
Cc1cccc(C(=O)Nc2cccc3cccnc23)c1	-26.7	-3.6	2.1	4.8	-0.9	-0.2	/
COc1ccc(/C=C\c2nc(=O)c3ccccc3o2)cc1	2.5	0.6	4.0	-0.4	-2.1	2.2	/
COc1ccc(NC(=O)N(C)C[C@H]2OCCCC[C@H](C)Oc3ccc(NC(=O)Nc4ccc5c(c4)OCO5)cc3C(=O)N([C@@H](C)CO)C[C@@H]2C)cc1	9.1	11.2	1.1	2.0	-3.1	23.4*	5.6
CC(C)(C)c1cc(C(=O)C[n+]2ccc(C(=O)NCCCO)cc2)cc(C(C)(C)C)c1O	-3.5	-12.3	-1.9	5.6	7.2	17.9*	0.3
CN(C)c1ccc(C2Nc3cccc4cccc(c34)N2)cc1	22.1	2.6	1.4	-3.1	-0.3	38.0*	7.3
CCOC(=O)c1c(C)[nH]c(C(=O)OCC(=O)Nc2cc(C)nn2-c2ccccc2)c1C	-5.2	-0.6	3.5	-0.7	10.2	17.9*	-2.5
CC(=O)C1=C(C)N(CC(C)C)C(=S)NC1c1cccc(Cl)c1 (configuration not stated)	/	-1.8	-4.9	1.9	3.1	11.6	/
COC(=O)CCCC1=CC2=C(c3ccccc3)C(=O)C(C)(OC(=O)C3CCCC3)C(=O)C2=CN1C1CCCC1 (configuration not stated)	5.5	0.0	7.1	2.2	20.0	-0.2	/
CC(C)(C)c1ccc(C(=O)NCC(=O)N2CCCCCC2)cc1	-5.6	4.8	1.0	-3.0	-0.8	20.6*	-2.0
COC(=O)C1=C(CCc2ccccc2)NC(=O)NC1c1ccc(C#N)cc1 (configuration not stated)	-1.8	-1.8	2.2	2.0	-4.7	-1.1	/
C/C(=N\NC(=O)CCc1c[nH]c2ccccc12)c1ccc([N+](=O)[O-])cc1	-3.8	2.3	-3.2	3.1	5.0	17.8*	3.7
